This note sets out measurements from ChEMBL document CHEMBL4229337, “Design, synthesis and biological evaluation of 1-hydroxy-2-phenyl-4-pyridyl-1H-imidazole derivatives as xanthine oxidase inhibitors” (Eur J Med Chem, 2018).

A value given as a limit tells only on which side of the number the result lay.

T1 sequence (P80457 whole entry): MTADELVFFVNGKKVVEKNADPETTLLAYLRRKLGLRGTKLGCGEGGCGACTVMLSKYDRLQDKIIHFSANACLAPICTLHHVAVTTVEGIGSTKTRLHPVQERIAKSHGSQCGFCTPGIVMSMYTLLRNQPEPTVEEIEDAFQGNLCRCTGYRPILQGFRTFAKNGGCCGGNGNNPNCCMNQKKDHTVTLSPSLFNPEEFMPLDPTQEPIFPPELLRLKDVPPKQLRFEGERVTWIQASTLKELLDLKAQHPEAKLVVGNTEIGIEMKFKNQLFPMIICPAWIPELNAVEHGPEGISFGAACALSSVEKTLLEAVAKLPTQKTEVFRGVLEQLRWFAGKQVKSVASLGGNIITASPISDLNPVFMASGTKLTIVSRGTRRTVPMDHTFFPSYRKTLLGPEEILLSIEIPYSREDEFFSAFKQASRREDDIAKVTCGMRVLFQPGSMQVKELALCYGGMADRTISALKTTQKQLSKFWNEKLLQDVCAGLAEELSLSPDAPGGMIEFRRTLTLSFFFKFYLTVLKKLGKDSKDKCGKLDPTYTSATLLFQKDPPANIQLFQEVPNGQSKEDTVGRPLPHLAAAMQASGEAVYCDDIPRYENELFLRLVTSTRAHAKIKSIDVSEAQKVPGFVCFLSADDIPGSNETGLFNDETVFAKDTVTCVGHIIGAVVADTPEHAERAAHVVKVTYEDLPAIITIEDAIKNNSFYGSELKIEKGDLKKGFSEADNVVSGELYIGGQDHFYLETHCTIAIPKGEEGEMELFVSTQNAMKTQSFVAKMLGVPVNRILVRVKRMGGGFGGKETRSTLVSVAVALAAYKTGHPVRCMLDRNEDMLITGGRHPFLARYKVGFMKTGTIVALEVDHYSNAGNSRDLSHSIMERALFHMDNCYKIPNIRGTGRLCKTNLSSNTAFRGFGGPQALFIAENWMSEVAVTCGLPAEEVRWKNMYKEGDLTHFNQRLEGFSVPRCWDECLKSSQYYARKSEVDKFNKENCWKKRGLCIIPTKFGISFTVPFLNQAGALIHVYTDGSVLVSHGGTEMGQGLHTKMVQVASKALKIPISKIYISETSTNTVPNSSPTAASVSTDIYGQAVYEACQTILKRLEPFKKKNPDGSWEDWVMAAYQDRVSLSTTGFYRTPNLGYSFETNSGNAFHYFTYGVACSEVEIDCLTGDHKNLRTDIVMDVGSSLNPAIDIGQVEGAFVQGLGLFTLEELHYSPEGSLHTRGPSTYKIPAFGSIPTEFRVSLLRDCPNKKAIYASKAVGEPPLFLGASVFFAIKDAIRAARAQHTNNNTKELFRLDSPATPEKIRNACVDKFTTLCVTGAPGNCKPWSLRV

One series addresses T1, Xanthine dehydrogenase/oxidase (Bos taurus, UniProt P80457). Put plainly: Inhibition of bovine xanthine oxidase assessed as reduction in uric acid formation using xanthine as substrate preincubated for 15 mins followed by substrate addition by spectrophotometric analysis.
Details: not given; call rule not given here
The gist of the method: (§1)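 XO (15 U/L) in 0.1 M sodium pyrophosphate buffer pH 8.3 with 0.3 mM Na₂EDTA, preincubated 15 min with test compound; reaction started by adding 64 μM xanthine. Inhibition read as lowered uric acid concentration, in triplicate. Single-point screen at 10 µg/mL; compounds above 50% inhibition were then run over a wide concentration range to derive IC₅₀.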
Turning to `CC(C)Oc1ccc(-c2nc(-c3ccncc3)cn2O)cc1C#N`, the IC50 came out at 4.75 µM and the pIC50 was found to be 5.32.
On the same counts, the results for `CCC(C)Oc1ccc(-c2nc(-c3ccncc3)cn2O)cc1C#N` (configuration not stated) are 4.35 µM and 5.36.
With `Cc1cc(-c2n[nH]c(-c3ccc(O)c(C#N)c3)n2)ccn1`, the pIC50 was found to be 7.37.
Same read-out and setting: then `Cc1cc(-c2nc(-c3ccc(OCC(C)C)c([N+](=O)[O-])c3)n[nH]2)ccn1`, with 8; and `CCCCOc1ccc(-n2cc(-c3ccncc3)nn2)cc1C#N`, with 4.68.
For `CC(C)COc1ccc(-c2nc(-c3cccnc3)cn2O)cc1C#N`, the IC50 came to 10.3 µM and the negative-log IC50 (pIC50) was 4.99.
In the case of `CC(C)Oc1ccc(-n2cc(-c3ccncc3)nn2)cc1C#N`, the pIC50 was 4.6.
On the same count and under the same terms, then `CCCCOCCOCCOc1ccc(-c2nnc(-c3ccnc(C)c3)[nH]2)cc1C#N`, with 7.59; and `COCCOCOc1ccc(-c2nc(-c3ccnc(C)c3)n[nH]2)cc1C#N`, with 7.62.
In the case of `N#Cc1cc(-c2n[nH]c(-c3ccncc3)n2)ccn1` [TOPIROXOSTAT], the 50% inhibitory concentration (IC50) was 0.0048 µM.
As to `Cc1cc(-c2n[nH]c(-c3ccc(OCCO)c(C#N)c3)n2)ccn1`, the negative logarithm of the IC50 (pIC50) came to 7.4.
Same read-out and setting: then `Cc1cc(-c2nnc(-c3ccc(OCCOCCOCCCl)c(C#N)c3)[nH]2)ccn1`, with 7.68.
Same read-out and setting: then `CCOC(=O)c1cc(-c2nnc(-c3ccnc(C)c3)[nH]2)ccc1OCC(C)C`, with 7.7; and `CC(C)COc1ccc(-c2nc(-c3cccnc3)n[nH]2)cc1[N+](=O)[O-]`, with 5.23.
As to `COc1ccc(-c2nc(-c3ccncc3)cn2O)cc1C#N`, the half-inhibitory concentration (IC50) turned out to be 15.4 µM and the negative-log IC50 (pIC50) was 4.81.
On the same counts, the results for `C=CCOc1ccc(-c2nc(-c3cccnc3)cn2O)cc1C#N` are 9.62 µM and 5.02.
With `CCCCCOc1ccc(-n2cc(-c3ccncc3)nn2)cc1C#N`, the pIC50 stood at 4.79.
Still for that read-out and setting: the result for `COCOc1ccc(-c2nc(-c3ccnc(C)c3)n[nH]2)cc1C#N` reads 7.62; that for `N#Cc1cc(-n2cc(-c3ccncc3)nn2)ccc1OCc1ccccc1`, 4.35.
For the compound `CCC(C)Oc1ccc(-n2cc(-c3ccncc3)nn2)cc1C#N` (configuration not stated), the negative-log IC50 (pIC50) is 4.74.
Still for that read-out and setting: the result for `COc1ccc(COc2ccc(-n3cc(-c4ccncc4)nn3)cc2C#N)cc1` reads 4.63; that for `CC(C)COc1ccc(-c2nnc(-c3ccnc(Cl)c3)[nH]2)cc1[N+](=O)[O-]`, 8.
Same read-out and setting: the result for `CC(C)CCOc1ccc(-n2cc(-c3ccncc3)nn2)cc1C#N` reads 5.09.
Still for that read-out and setting: the result for `Cc1cc(-c2nnc(-c3ccc(OCC(=O)O)c(C#N)c3)[nH]2)ccn1` reads 6.96; that for `Cc1cc(-c2n[nH]c(-c3ccc(OCC4COC(C)(C)O4)c(C#N)c3)n2)ccn1` (configuration not stated), 7.22.
As to `CC(C)CCOc1ccc(-c2nc(-c3ccncc3)cn2O)cc1C#N`, the concentration for half-maximal inhibition (IC50) was found to be 0.64 µM and the negative-log IC50 (pIC50) is 6.19.
Taken in the same sequence, the figures for `CC(C)CCOc1ccc(-c2nc(-c3cccnc3)cn2O)cc1C#N` were 6.73 µM and 5.17.
`COCCOc1ccc(-c2nc(-c3ccnc(C)c3)n[nH]2)cc1C#N`: the negative logarithm of the IC50 (pIC50) came to 7.19.
Still for that read-out and setting: then `COCCOCCOc1ccc(-c2nc(-c3ccnc(C)c3)n[nH]2)cc1C#N`, with 7.51; and `Cc1cc(-c2n[nH]c(-c3ccc(OCC(C)C)c(C#N)c3)n2)ccn1`, with 7.77.
On the same count and under the same terms, the result for `N#Cc1cc(-n2cc(-c3ccncc3)nn2)ccc1OC1CCCC1` reads 5.17.

The same series, now with this note: cattle.
On to `CC(C)CCOc1ccc(-c2nc(-c3ccncc3)cn2O)cc1C#N`, for which the “inhibition (INH)” value is given as “Dose-dependent effect”.

The target in a further series is T1, Xanthine dehydrogenase/oxidase. Description: Mixed-type inhibition of bovine xanthine oxidase assessed as reduction in uric acid formation using xanthine as substrate preincubated for 15 mins followed by substrate addition by spectrophotometry based Lineweaver-Burk plot analysis. The note with it: cattle.
`CC(C)CCOc1ccc(-c2nc(-c3ccncc3)cn2O)cc1C#N`: the “inhibition (INH)” value is on record as “Active”.

A further series has the same target. Put plainly: Inhibition of bovine xanthine oxidase assessed as reduction in uric acid formation at 10 ug/ml using xanthine as substrate preincubated for 15 mins followed by substrate addition by spectrophotometric analysis. Particulars: cattle. The gist of the method:
as §1
Consider `CC(C)COc1ccc(-c2nc(-c3ccncc3)cn2O)cc1C#N`, for which the “inhibition (INH)” value is recorded as less than 50%.
Regarding `N#Cc1cccc(-c2nc(-c3ccncc3)cn2O)c1`, the “inhibition (INH)” value is listed as less than 50%.
On the same count and under the same terms, the result for `N#Cc1cccc(-c2nc(-c3cccnc3)cn2O)c1` reads less than 50%; that for `COc1ccc(-c2nc(-c3cccnc3)cn2O)cc1C#N`, less than 50%; that for `CCC(C)Oc1ccc(-c2nc(-c3cccnc3)cn2O)cc1C#N` (configuration not stated), less than 50%.
Same read-out and setting: the result for `CC(C)Oc1ccc(-c2nc(-c3cccnc3)cn2O)cc1C#N` reads less than 50%; that for `C=CCOc1ccc(-c2nc(-c3ccncc3)cn2O)cc1C#N`, less than 50%.

One may read the IC50 as the midpoint of a concentration-inhibition curve. The pIC50 is the negative decadic logarithm of the IC50, by convention in mol/L.
